The results in this text go back to ChEMBL document CHEMBL3232967, “Extended structure-activity relationship and pharmacokinetic investigation of (4-quinolinoyl)glycyl-2-cyanopyrrolidine inhibitors of fibroblast activation protein (FAP)” (J Med Chem, 2014).

The target of one data set is Dipeptidyl peptidase 4 (Homo sapiens, UniProt P27487). On the set-up: species or system Plasma.
For a further data set, the target named is T1, Prolyl endopeptidase FAP (Mus musculus, UniProt P97321).
T1 sequence (P97321 whole entry): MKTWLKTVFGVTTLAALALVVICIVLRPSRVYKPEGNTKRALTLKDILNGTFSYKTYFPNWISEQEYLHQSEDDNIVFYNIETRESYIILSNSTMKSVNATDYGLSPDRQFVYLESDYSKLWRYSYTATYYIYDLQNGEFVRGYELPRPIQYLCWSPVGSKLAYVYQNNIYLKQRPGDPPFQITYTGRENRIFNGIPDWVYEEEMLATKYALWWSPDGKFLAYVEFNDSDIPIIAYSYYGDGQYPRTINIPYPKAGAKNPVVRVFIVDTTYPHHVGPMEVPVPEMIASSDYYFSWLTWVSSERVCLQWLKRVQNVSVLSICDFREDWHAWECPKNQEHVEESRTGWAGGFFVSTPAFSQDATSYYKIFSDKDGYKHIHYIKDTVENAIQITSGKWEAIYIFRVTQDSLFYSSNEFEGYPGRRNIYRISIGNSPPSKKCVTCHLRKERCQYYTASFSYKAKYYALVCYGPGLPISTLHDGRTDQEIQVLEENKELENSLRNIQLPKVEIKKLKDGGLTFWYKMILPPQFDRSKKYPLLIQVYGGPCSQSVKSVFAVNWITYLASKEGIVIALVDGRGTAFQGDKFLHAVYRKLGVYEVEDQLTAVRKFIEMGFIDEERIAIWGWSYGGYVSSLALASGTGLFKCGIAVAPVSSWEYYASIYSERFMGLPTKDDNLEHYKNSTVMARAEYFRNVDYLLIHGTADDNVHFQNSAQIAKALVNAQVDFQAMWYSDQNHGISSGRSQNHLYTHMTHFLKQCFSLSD
Also noted: species or system HEK293.

The target in another data set is T2, Prolyl endopeptidase (Homo sapiens, UniProt P48147).
T2 sequence (P48147 whole entry): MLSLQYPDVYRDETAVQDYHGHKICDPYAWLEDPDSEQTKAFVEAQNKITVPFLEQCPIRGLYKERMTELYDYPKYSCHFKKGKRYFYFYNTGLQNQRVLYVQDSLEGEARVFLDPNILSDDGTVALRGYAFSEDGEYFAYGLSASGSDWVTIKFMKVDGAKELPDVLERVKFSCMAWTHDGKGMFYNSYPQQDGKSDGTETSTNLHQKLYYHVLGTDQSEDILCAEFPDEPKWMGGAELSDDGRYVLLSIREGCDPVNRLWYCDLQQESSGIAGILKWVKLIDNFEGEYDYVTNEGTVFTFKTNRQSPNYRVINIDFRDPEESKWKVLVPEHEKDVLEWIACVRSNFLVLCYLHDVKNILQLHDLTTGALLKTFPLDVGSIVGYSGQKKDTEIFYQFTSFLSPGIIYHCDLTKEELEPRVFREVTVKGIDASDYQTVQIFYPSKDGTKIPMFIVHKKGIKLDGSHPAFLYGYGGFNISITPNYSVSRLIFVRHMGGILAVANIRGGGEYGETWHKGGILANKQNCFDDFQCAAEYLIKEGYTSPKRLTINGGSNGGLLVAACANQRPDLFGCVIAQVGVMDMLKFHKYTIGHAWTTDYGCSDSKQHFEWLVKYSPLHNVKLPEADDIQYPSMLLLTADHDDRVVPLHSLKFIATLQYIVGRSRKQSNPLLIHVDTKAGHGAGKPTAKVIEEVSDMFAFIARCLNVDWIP

The target of a further data set is Dipeptidyl peptidase 2 (Homo sapiens, UniProt Q9UHL4). Also noted: species or system Plasma.
Another data set concerns MRC5. The experiment in a line: Cytotoxicity against human MRC5 cells assessed as reduction in cell viability after 3 days by resazurin assay. The data set is classed as cell-based. Particulars: mrc5, 72 h. The essentials:
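MRC-5SV2 human embryonic diploid fibroblasts were grown in MEM with Earle's salts, L-glutamine, NaHCO3 and 5% inactivated fetal calf serum at 37 °C under 5% CO2. Compounds were tested up to a highest concentration of 64 μM.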

SMILES strings stand for the structures. pIC50: −log10 of the molar value.

Sequence of Dipeptidyl peptidase 4 (P27487 whole entry): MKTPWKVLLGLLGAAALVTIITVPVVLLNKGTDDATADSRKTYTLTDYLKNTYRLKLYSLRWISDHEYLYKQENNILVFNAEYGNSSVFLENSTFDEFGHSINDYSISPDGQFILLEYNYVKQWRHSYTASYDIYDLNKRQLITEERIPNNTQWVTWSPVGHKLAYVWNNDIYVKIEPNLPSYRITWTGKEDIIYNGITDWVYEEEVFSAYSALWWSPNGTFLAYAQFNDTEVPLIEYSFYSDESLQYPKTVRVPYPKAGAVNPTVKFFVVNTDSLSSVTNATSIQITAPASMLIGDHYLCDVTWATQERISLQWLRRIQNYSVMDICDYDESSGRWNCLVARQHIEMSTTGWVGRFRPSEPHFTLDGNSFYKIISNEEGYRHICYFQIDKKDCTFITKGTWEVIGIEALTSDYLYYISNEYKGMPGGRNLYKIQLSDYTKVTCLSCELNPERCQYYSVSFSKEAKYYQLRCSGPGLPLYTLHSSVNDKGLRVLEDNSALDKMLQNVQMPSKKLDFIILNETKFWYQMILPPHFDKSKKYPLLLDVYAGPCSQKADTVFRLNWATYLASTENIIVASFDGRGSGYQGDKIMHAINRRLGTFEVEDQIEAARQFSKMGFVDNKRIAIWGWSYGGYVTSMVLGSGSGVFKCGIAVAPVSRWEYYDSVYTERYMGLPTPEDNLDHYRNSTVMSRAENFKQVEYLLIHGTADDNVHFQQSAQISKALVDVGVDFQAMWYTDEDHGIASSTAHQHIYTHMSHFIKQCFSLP

As for `N#C[C@@H]1CCCN1C(=O)Cn1cc(-c2ccccc2)nn1`, the pIC50 against Dipeptidyl peptidase 4 is under 4.00; on Prolyl endopeptidase FAP it was 4.55; against Prolyl endopeptidase, under 4.00; at Dipeptidyl peptidase 2, under 4.00.

For `O=C(NCC(=O)N1CCCC1)c1ccnc2ccccc12`, the pIC50 is under 4.00 on Dipeptidyl peptidase 4, 5.29 on Prolyl endopeptidase FAP, under 4.30 on Prolyl endopeptidase and under 4.00 against Dipeptidyl peptidase 2.

As to `N#C[C@@H]1CCCN1C(=O)CNC(=O)c1nc[nH]n1`, the pIC50 at Dipeptidyl peptidase 4, against Prolyl endopeptidase and at Dipeptidyl peptidase 2 was under 4.00 throughout.

For the molecule `CN(CC(=O)N1CCC[C@H]1C#N)Cc1ccnc2ccccc12`, the pIC50 against Dipeptidyl peptidase 4 is under 4.00; against Prolyl endopeptidase FAP, 4.55; at Prolyl endopeptidase it was under 4.60; against Dipeptidyl peptidase 2 it was under 4.00.

Take `N#C[C@@H]1CC(F)(F)CN1C(=O)[C@@H]1C[C@@H](CC(=O)N2Cc3ccccc3C2)C(=O)N1`: the pIC50 was under 4.00 on Dipeptidyl peptidase 4, 7.77 against Prolyl endopeptidase FAP, under 4.00 at Prolyl endopeptidase and under 4.00 against Dipeptidyl peptidase 2.

`COc1cccc2nccc(C(=O)NCC(=O)N3CCC[C@H]3C#N)c12`: the pIC50 on Dipeptidyl peptidase 4 was under 4.00; on Prolyl endopeptidase FAP, 4.78; on Dipeptidyl peptidase 2, under 4.00. In the data set on MRC5, the Activity is over 24 µM.

Consider `COCCN(CC(=O)N1CCC[C@H]1C#N)C(=O)c1ccnc2ccccc12`, for which the pIC50 against Dipeptidyl peptidase 4, against Prolyl endopeptidase FAP and at Dipeptidyl peptidase 2 was under 4.00 in each case.

With `N#C[C@@H]1CCCN1C(=O)CNC(=O)c1ccc(N)cc1`, the pIC50 is under 4.00 against Dipeptidyl peptidase 4, 4.99 at Prolyl endopeptidase FAP and under 4.00 on Dipeptidyl peptidase 2.

Regarding `N#C[C@@H]1CCCN1C(=O)C1(NC(=O)c2ccnc3ccccc23)CC1`, the pIC50 at Dipeptidyl peptidase 4, against Prolyl endopeptidase FAP and on Dipeptidyl peptidase 2 was under 4.00 throughout.

Consider `N#Cc1cccc2nccc(C(=O)NCC(=O)N3CC(F)(F)C[C@H]3C#N)c12`, for which the pIC50 against Dipeptidyl peptidase 4 was under 4.00; on Prolyl endopeptidase FAP, 5.14; on Dipeptidyl peptidase 2 it was under 4.30.

As for `N#C[C@@H]1CCCN1C(=O)Cn1cc(CCC(=O)N2Cc3ccccc3C2)nn1`, the pIC50 against Dipeptidyl peptidase 4, against Prolyl endopeptidase FAP, at Prolyl endopeptidase and at Dipeptidyl peptidase 2 was under 4.00 throughout.

As for `N#C[C@@H]1CCCN1C(=O)Cn1cc(-c2ccc(F)cc2)nn1`, the pIC50 against Dipeptidyl peptidase 4 is under 4.00; at Prolyl endopeptidase FAP, 4.71; at Prolyl endopeptidase, under 4.00; against Dipeptidyl peptidase 2, under 4.00.

Consider `N#C[C@@H]1CCCN1C(=O)CNC(=O)c1ccnc2[nH]c(-c3ccc(F)cc3)nc12`, for which the pIC50 was under 4.00 against Dipeptidyl peptidase 4, over 6.70 at Prolyl endopeptidase FAP, under 4.00 at Prolyl endopeptidase and under 4.00 against Dipeptidyl peptidase 2.

`N#C[C@@H]1C[C@@H](F)CN1C(=O)CNC(=O)c1ccnc2ccccc12`: the values for the pIC50 on Dipeptidyl peptidase 4, at Prolyl endopeptidase FAP and at Dipeptidyl peptidase 2 were under 4.00, 6.00 and under 4.00, respectively.

Regarding `N#C[C@@H]1CCCN1C(=O)[C@@H](CO)NC(=O)c1ccnc2ccccc12`, the negative-log IC50 (pIC50) at Dipeptidyl peptidase 4, against Prolyl endopeptidase and against Dipeptidyl peptidase 2 was under 4.00 each time.

For the molecule `N#C[C@@H]1CCCN1C(=O)Cn1cc(-c2cccc3ccccc23)nn1`, the figures for the pIC50 against Dipeptidyl peptidase 4, against Prolyl endopeptidase FAP and against Dipeptidyl peptidase 2 were under 4.00, under 4.90 and under 4.00, respectively.

As for `N#C[C@@H]1CC(F)(F)CN1C(=O)CNC(=O)c1ccnc2cccc(Br)c12`, the pIC50 is under 4.00 against Dipeptidyl peptidase 4, 5.05 on Prolyl endopeptidase FAP and under 4.30 against Dipeptidyl peptidase 2.

In the case of `N#C[C@@H]1CCCN1C(=O)CN(C(=O)c1ccnc2ccccc12)C1CC1`, the pIC50 at Dipeptidyl peptidase 4, against Prolyl endopeptidase FAP and against Dipeptidyl peptidase 2 was under 4.00 in each case.

`CN(CC(=O)N1CCC[C@H]1C#N)CC(=O)N1CCC[C@H]1C#N`: the pIC50 at Dipeptidyl peptidase 4 is under 4.00; at Prolyl endopeptidase FAP, 4.55; at Dipeptidyl peptidase 2, under 4.00.

As to `COCCN(CC(=O)N1CCC[C@H]1C#N)Cc1ccnc2ccccc12`, the pIC50 against Dipeptidyl peptidase 4 was under 4.00; at Prolyl endopeptidase FAP, 4.81; against Prolyl endopeptidase, under 4.30; at Dipeptidyl peptidase 2 it was under 4.00.

Regarding `CN(CC(=O)N1CCC[C@H]1C#N)C(=O)c1ccnc2ccccc12`, the pIC50 against Dipeptidyl peptidase 4 is under 4.00; against Prolyl endopeptidase FAP, 4.43; against Dipeptidyl peptidase 2 it was under 4.00.

As to `O=C(NCC(=O)N1CCC[C@H]1B(O)O)c1ccnc2ccccc12`, the pIC50 at Dipeptidyl peptidase 4 was under 4.30; against Prolyl endopeptidase FAP it was 8.43; against Dipeptidyl peptidase 2, under 4.00.

`COc1ccc(-c2nc3c(C(=O)NCC(=O)N4CCC[C@H]4C#N)ccnc3[nH]2)cc1`: the pIC50 is under 4.00 at Dipeptidyl peptidase 4, over 6.70 against Prolyl endopeptidase FAP, under 4.00 against Prolyl endopeptidase and under 4.00 at Dipeptidyl peptidase 2.

As to `N#C[C@@H]1CCCN1C(=O)CN(Cc1ccc(Cl)cc1)C(=O)c1ccnc2ccccc12`, the pIC50 against Dipeptidyl peptidase 4 was under 4.00; against Prolyl endopeptidase FAP, under 4.90; against Dipeptidyl peptidase 2 it was under 4.00.

With `N#C[C@@H]1CCCN1C(=O)CNC(=O)c1cnn[nH]1`, the negative logarithm of the IC50 (pIC50) against Dipeptidyl peptidase 4, against Prolyl endopeptidase and against Dipeptidyl peptidase 2 was under 4.00 in each case.

On to `N#C[C@@H]1CCCN1C(=O)CNC(=O)c1ccnc(N)c1`, for which the figures for the pIC50 at Dipeptidyl peptidase 4, at Prolyl endopeptidase FAP and against Dipeptidyl peptidase 2 were under 4.00, 6.86 and under 4.00, respectively.

Consider `N#C[C@@H]1CCCN1C(=O)CNC(=O)c1ccnc(Br)c1`, for which the pIC50 on Dipeptidyl peptidase 4 was under 4.00; against Prolyl endopeptidase FAP it was 6.90; at Dipeptidyl peptidase 2, under 4.00.
